OX1R antag-1: blocks the human orexin 1 receptor | 1.8% of 330,000 active | AID 485270 | OX1R-expressing cells, FRET antagonist read-out | inhibition, % at 6.6 µM | O43613; in the data active = inhibition mostly above about 38%, no sharp cut-off; inactive = mostly below about 40%;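 note: 0% = agonist challenge alone and 100% = reference antagonist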
GPR7 antagonist: antagonists of human GPR7 (neuropeptides B/W receptor 1). P48145. GPR7-expressing cells, fluorescence antagonist assay. inhibition, % at 4.4 µM. 1.1% of 290,000 active. AID 1861; in the data active = inhibition above about 16%, passing the limit was not always enough;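 note: cells stimulated with the agonist NPW; 0% = agonist with vehicle and 100% = vehicle without agonist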
Target sequence (P48145 whole entry, looked up): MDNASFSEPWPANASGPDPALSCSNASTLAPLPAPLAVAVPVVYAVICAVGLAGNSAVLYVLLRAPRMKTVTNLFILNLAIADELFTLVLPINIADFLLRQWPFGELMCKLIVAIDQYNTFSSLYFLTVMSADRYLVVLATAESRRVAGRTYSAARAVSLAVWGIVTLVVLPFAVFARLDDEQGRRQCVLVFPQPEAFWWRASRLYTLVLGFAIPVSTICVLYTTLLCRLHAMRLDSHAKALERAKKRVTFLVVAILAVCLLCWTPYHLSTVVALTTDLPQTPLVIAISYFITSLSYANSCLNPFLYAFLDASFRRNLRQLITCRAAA
TAAR1 antag: human TAAR1 antagonism | 1.5% of 360,000 active | Q96RJ0 | inhibition, % at 3 µM | CHO RD-HGA16 TAAR1, Fluo-8 calcium fluorescence, antagonist;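 active = inhibition above a per-plate cutoff, the mean inhibition of test compounds on that plate plus 3 SD, cut at about 49% in these data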;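 note: 0% = DMSO plus EC80 beta-PEA response and 100% = DMSO alone without agonist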
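Test system: RD-HGA16 CHO cells with stable hTAAR1 and Gα16 / Probe or stimulus: EC80 β-phenethylamine stimulus / Times: seeding 17-24 h prior, 75-min 37 °C, 30-min RT dye loading / Detection: Fluo-8 calcium-sensitive fluorescence / Read-out basis: % inhibition scaled between DMSO and EC80 PEA controls / Repeats: singlicate, one well per test compound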
OX1R antag-2: blocks the human orexin 1 receptor; O43613; CHO/OX1R cells, Fluo-8 calcium fluorescence, orexin A; inhibition, % at 5 µM; 0.43% of 330,000 active; AID 434989;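 active = inhibition above its plate's threshold, mean inhibition of all tested compounds on the plate plus 3 SD, cut at about 37% in these data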;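 note: 0% = orexin A challenge wells and 100% = SB-334867-A antagonist wells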
CHO parental Ca: signal in parental CHO cells, OX1R antagonist counter-screen; AID 463079; inhibition, % at 5.6 µM; 0.63% of 330,000 active; parental CHO-K1, ATP-induced calcium, Fluo-8 fluorescence;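 active = inhibition above that plate's mean sample inhibition plus 3 SD, cut at about 26% in these data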;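 note: 0% = ATP-challenged DMSO wells and 100% = DMSO wells without ATP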
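Test system: parental CHO cells; detection: calcium-sensitive Fluo-8 fluorescence; evaluation: percent inhibition of calcium signal; also added: ATP as calcium-mobilizing challenge; repeats: one well per compound; control set: ATP-challenged DMSO wells low, unchallenged DMSO wells high; compound: single nominal dose of 5.6 µM per compound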
TAAR1 ag: human TAAR1 agonism | CHO RD-HGA16 TAAR1, Fluo-8 calcium fluorescence; vehicle wells 0%, saturating PEA agonist 100% | AID 624467 | 0.99% of 360,000 active | activation, % at 3 µM | Q96RJ0;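 active = activation above the mean activation of all test compounds in the run plus 3 SD, cut at about 38% in these data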
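test system = CHO RD-HGA16 cells carrying human TAAR1 plus Gα16 | schedule = 17-24 h seeding, 75 min 37 °C dye, 30 min RT | compound dosing = 3 µM single concentration | control set = DMSO and PEA EC100 | replicates = n 1 | signal = Fluo-8 fluorescence, 5 s baseline then 140 s kinetic read | measure = percent activation vs PEA EC100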
Numbers without * were called inactive; · = no result shown. In the library only some 4.6% were active in any assay of this set; here they are far more common.

SMILES	OX1R antag-1	GPR7 antagonist	TAAR1 antag	OX1R antag-2	CHO parental Ca	TAAR1 ag
Cc1cc(C)c2c(N)c(C(=O)Nc3ncc(C)s3)sc2n1	51*	-9	-10	-14	-18	12
CCOC(=O)C1(Cc2ccc(Cl)cc2)CCN(C(C)Cc2ccc(O)c(OC)c2)CC1 (stereo not drawn)	15	6	26	-15	38*	21
COc1cc(OC)cc(C(=O)NCC2CCN(C(=O)C(=O)c3cc4ccccc4o3)CC2)c1	·	·	-23	·	·	0
O=C(Nc1ccc(Cl)cn1)C1CCCN1S(=O)(=O)c1ccccc1 (stereo not drawn)	70*	-14	7	19	-19	3
CC(C)N(Cc1nc(-c2ccccc2)no1)C(=O)c1ccc2c(c1)OCO2	50*	-4	·	2	-12	·
O=C(CNC(=O)c1ccc([N+](=O)[O-])cc1)c1ccccc1	47*	8	·	6	2	·
CCc1c(C2(O)CCCCC2)[nH]c2cc(C(F)(F)F)ccc12	64*	-26	·	45*	-4	·
CC(C)C[C@H](NC(=O)N1CC(=O)Nc2ccccc21)C(=O)N[C@H](Cc1c[nH]c2ccccc12)C(=O)O	18	-2	3	-5	-19	1
CN(C(=O)c1cccc(NC(=O)Cc2cccc(NC(=O)C3CCCN(C(=O)CCc4ccccc4)C3)c2)c1)C1CCC1 (stereo not drawn)	·	·	-1	·	·	-2
Clc1ccc(CON/C=N/c2ncnc3sccc23)c(Cl)c1	45*	-13	24	-9	23	6
O=C(COC(=O)c1n[nH]c2ccccc12)NC(=O)NC1CCCCC1	24	-5	-7	-35	-9	44*
O=C(CSc1cccc[n+]1[O-])Nc1cc([N+](=O)[O-])ccc1Cl	43*	-13	-5	-23	-2	0
COc1ccc(Nc2nnc(SCc3cc([N+](=O)[O-])cc4c3OCOC4)s2)cc1	10	-3	-2	-17	-15	-1
Cc1ccc(C(C(=O)Nc2ccc3c(c2)OCO3)N(C)C(=O)Cc2c[nH]c3ccccc23)cc1 (stereo not drawn)	30	-4	32	-1	-32	16
S=C(N/N=C/c1ccccc1Cl)Nc1cccc(Cl)c1Cl	5	-6	-69	-41	-20	4
NC(=O)C1CCN(C2=C(NS(=O)(=O)c3ccc(Br)cc3)C(=O)c3ccccc3C2=O)CC1	76*	-2	-3	-17	-18	4
Cc1ccc(-n2cc(CN3CCC(CO)(Cc4ccccc4)CC3)cn2)cc1	11	20*	19	-29	-18	5
CN(C)Cc1c(C(=O)N/N=C/c2cccc(OCc3c(F)cccc3Cl)c2)nnn1-c1nonc1N	9	3	-23	17	-5	4
O=C1CCC(C(=O)Nc2cccc(S(=O)(=O)N3CCOCC3)c2)N1 (stereo not drawn)	13	-11	-29	-9	-8	5
Fc1ccc(C(c2nnnn2Cc2ccccc2)N2CCSCC2)cc1 (stereo not drawn)	10	-4	9	-27	-9	6
CCCN(CCC)c1cc(Cl)nc(N)n1	37	-8	-27	-8	-8	1
O=C(Nc1nnc(-c2cccs2)o1)c1cc(-c2ccccc2)nc2ccccc12	46*	-2	-8	-5	-5	22
N#Cc1c(N2CCCC2)ccc(Br)c1Cl	21	17*	-20	-20	-3	8
O=c1cc(-c2ccccc2)nc2c(Cl)cc(Cl)cn12	·	·	3	·	·	-1
CCCCCC(=O)NNC(=S)NC(=O)c1ccc([N+](=O)[O-])cc1	70*	-4	-5	-20	-7	9
CC(=O)C(C(C)=O)c1c(Cl)c(O)c(O)c2c(C(=O)c3ccccc3)coc12	34	-10	29	-8	-29	39*
CCn1cnc2cc(NCc3ccc(N(C)C)cc3)ccc21	17	-10	-31	-13	-13	2
Cc1cc(C)n2nc(CC(=O)NCc3ccccc3Cl)nc2n1	-11	-8	-8	0	-2	2
